This passage reports MIC and IC50 results from ChEMBL document CHEMBL1221391, “Identification of novel antitubercular compounds through hybrid virtual screening approach” (Bioorg Med Chem, 2010).

One may read the MIC as the lowest concentration that inhibits growth of the organism. Usually IC50 stands for the concentration at which inhibition is half-maximal. Higher therefore signals lower potency.

Converted amounts (≈) assume the structure as drawn.

The subject of the assay is Mycobacterium tuberculosis. As to the kind of experiment: Antitubercular activity against Mycobacterium tuberculosis H37Rv after 7 days. The class given is functional, organism-based. To be noted: 168 h. The gist of the method:
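MABA in 7H9 broth with 0.2% glycerol, 1.0 g/l Casitone, 10% OADC and 0.05% Tween 80, grown to OD600 0.4. Culture diluted 1:50 to give 2 × 10^5 CFU/ml. Twofold serial dilutions made from DMSO stock. Incubated 37 °C for 7 days, then alamar blue added and read after 24 h. MIC is the lowest concentration preventing the blue-to-pink change. Rifampicin reference.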
With `Cc1ccc(NC(=O)C2CC(=O)N(CCc3c[nH]c4ccc(Cl)cc34)C2)cc1` (stereo not drawn), 80.8 µM (≈ 32 µg/mL) was the least that counted as inhibitory (MIC).

Consider `Cc1[nH]c2cc(C(=O)N3CCN(Cc4ccccc4)CC3)ccc2c1C`, for which the minimal inhibitory concentration (MIC) was found to be 368 µM (≈ 128 µg/mL). On to `COc1cccc(CNC(=O)CN2CCCN(Cc3ccc(Cl)cc3)S2(=O)=O)c1`, for which the MIC was 146 µM (≈ 64 µg/mL).

Regarding `Cc1oc(-c2ccccc2)nc1CN1CCN(C(=O)c2ccccc2)CC1`, the MIC was found to be 187 µM (≈ 67.8 µg/mL). The MIC values of the last two molecules are within 1.5-fold of each other. In the case of `O=C(C1CC(=O)N(C2CCCC2)C1)N1CCC(Cc2ccccc2)CC1` (stereo not drawn), the MIC amounted to 361 µM (≈ 128 µg/mL).

Regarding `O=C(NCc1ccc(F)cc1)C1CC(=O)N(C2CCCCCCC2)C1` (stereo not drawn), the MIC was determined as 369 µM (≈ 128 µg/mL). The MIC values of the last two molecules are within 1.5-fold of each other.

As to `O=C(c1ccc(F)cc1)N1CCN(C2c3ccccc3-c3ccccc32)CC1`, the MIC is 85.9 µM (≈ 32 µg/mL). On the same count and under the same terms, the value for `O=C(c1cccs1)N1CCN(C2c3ccccc3-c3ccccc32)CC1` was 355 µM (≈ 128 µg/mL); that for `CCCCCCCc1ccc(C(=O)Oc2ccc([N+](=O)[O-])cc2)cc1` was 187 µM (≈ 64 µg/mL). On the same count and under the same terms, the value for `Cc1ccc(OC(=O)c2ccc(Cl)cc2)cc1` was 259 µM (≈ 64 µg/mL).

The molecule `CCCCCCc1ccc(C(=O)Oc2ccc(Cl)cc2)cc1` came in with an MIC of 202 µM (≈ 64 µg/mL). This MIC and that of the molecule before are within 1.5-fold of each other. Molecule `Cc1ccc(C(=O)CC(=O)c2ccc(Cl)cc2)c(O)c1` returned an MIC of 13.8 µM (≈ 4 µg/mL). Still for that read-out and setting: next, `CCc1ccc(C(=O)Oc2cccnc2)cc1`: 563 µM (≈ 128 µg/mL); `CCCCCc1ccc(OC(=O)c2ccc(Cl)cc2)cc1`: 106 µM (≈ 32 µg/mL).

`O=C(Nc1ccccc1O)c1ccc(Oc2ccc([N+](=O)[O-])cc2)cc1` came in with an MIC of 5.7 µM (≈ 2 µg/mL). On the same count and under the same terms, the value for `Cc1ccc(/N=C/c2cc(Cc3ccccc3Cl)ccc2O)c(O)c1` was 182 µM (≈ 64 µg/mL); that for `O=C1c2ccc(Oc3cccc([N+](=O)[O-])c3)cc2C(=O)N1c1ccccc1O` was 85 µM (≈ 32 µg/mL).

With `Oc1cccc(Oc2c(F)c(F)nc(F)c2F)c1`, inhibition of growth (MIC) required 247 µM (≈ 64 µg/mL). The same measure, in the same setting: the value for `CCc1ccc(O)c(/N=C/c2cc(Cl)cc(Cl)c2O)c1` was 206 µM (≈ 64 µg/mL). The same measure, in the same setting: next, `O=[N+]([O-])c1ccc(Oc2cc(C(F)(F)F)ccc2Cl)cc1O`: 384 µM (≈ 128 µg/mL). As for `S=C(c1ccc(Br)cc1)N1CCN(Cc2ccccc2)CC1`, 85.2 µM (≈ 32 µg/mL) was the least that counted as inhibitory (MIC). Same read-out and setting: the value for `Cc1ccc(S(=O)(=O)N2CCN(C(=O)c3ccc(Br)cc3)CC2)cc1` was 302 µM (≈ 128 µg/mL); that for `Cc1ccc(C(=O)N2CCN(S(=O)(=O)c3ccccc3)CC2)cc1` was 372 µM (≈ 128 µg/mL). Take `O=C(Nc1ccc(C(F)(F)F)cc1)NC1CC(=O)N(C2CCCC2)C1` (stereo not drawn): the MIC amounted to 180 µM (≈ 64 µg/mL).

`CCCCCc1ccc(Oc2ccccc2)c(O)c1` showed a half-maximal inhibitory concentration (IC50) of 17 nM and an MIC of 3.5 µM (≈ 0.897 µg/mL). For the molecule `CCCCCCCCCCCCCCc1ccc(Oc2ccccc2)c(O)c1`, the IC50 was 150 nM and the MIC amounted to 460 µM (≈ 176 µg/mL). On to `CN(C(=O)C1CC(=O)N(C2CCCCCC2)C1)c1cc(-c2ccccc2)c(O)c(-c2ccccc2)c1` (stereo not drawn), for which the IC50 was found to be 360 nM and the minimal inhibitory concentration (MIC) was over 125 µM.

As to `O=C(CCN1C(=O)c2ccccc2C1=O)N1CCN(C(c2ccccc2)c2ccccc2)CC1`, inhibition of growth (MIC) required 141 µM (≈ 64 µg/mL). The molecule `Cc1ccc(C(=O)N2CCN(c3cccc(Cl)c3)CC2)cc1C` gave an IC50 of 990 nM and a minimal inhibitory concentration (MIC) of over 125 µM. Taken in the same sequence, the figures for `O=C(c1ccccc1)N1CCN(C2c3ccccc3-c3ccccc32)CC1` were 90 nM and over 125 µM. The matching figures for `Oc1cc(CCCc2ccccc2)ccc1Oc1ccc(Cl)cc1Cl`: 50 nM and 50 µM (≈ 18.7 µg/mL). On to `Oc1cc(CCc2ccccc2)ccc1Oc1ccc(Cl)cc1Cl`, for which half-maximal inhibition (IC50) was put at 21 nM and the minimum inhibitory concentration (MIC) worked out at 52 µM (≈ 18.7 µg/mL). The matching figures for `CC(C)Cc1ccc(Oc2ccc(Cl)cc2Cl)c(O)c1`: 96 nM and 60 µM (≈ 18.7 µg/mL). Taken in the same sequence, the figures for `CCCCCCc1ccc(Oc2ccccc2)c(O)c1` were 11 nM and 7.8 µM (≈ 2.11 µg/mL). The molecule `O=C(Nc1cc(Br)cc(C(F)(F)F)c1)C1CC(=O)N(C2CCCCC2)C1` (stereo not drawn) yielded an IC50 of 850 nM and an MIC of 62.5 µM (≈ 27.1 µg/mL). With `Cc1ccc(C(=O)N2CCN(C3c4ccccc4-c4ccccc43)CC2)cc1`, the IC50 is 400 nM and the minimum inhibitory concentration (MIC) is over 125 µM. Molecule `CCCCc1ccc(Oc2ccc(Cl)cc2Cl)c(O)c1` displayed an IC50 of 91 nM and an MIC of 30 µM (≈ 9.34 µg/mL). Taken in the same sequence, the figures for `Oc1cc(Cc2ccccc2)ccc1Oc1ccc(Cl)cc1Cl` were 51 nM and 27 µM (≈ 9.32 µg/mL). Taken in the same sequence, the figures for `CN(Cc1c2ccccc2cc2ccccc12)C(=O)C1CC(=O)N(C2CCCCCCC2)C1` (stereo not drawn) were 320 nM and 62.5 µM (≈ 27.7 µg/mL). Taken in the same sequence, the figures for `CN(Cc1c2ccccc2cc2ccccc12)C(=O)C1CC(=O)N(C2CC3CCC2C3)C1` (stereo not drawn) were 460 nM and 125 µM (≈ 53.3 µg/mL).

On to `CCCCCCCCc1ccc(Oc2ccccc2)c(O)c1`, for which the midpoint of inhibition, the IC50, lay at 5 nM and the MIC was 6.4 µM (≈ 1.91 µg/mL). On to `CO[C@H]1/C=C/O[C@@]2(C)Oc3c(C)c(O)c4c(O)c(c(/C=N/N5CCN(C)CC5)c(O)c4c3C2=O)NC(=O)/C(C)=C\C=C\[C@H](C)[C@H](O)[C@@H](C)[C@@H](O)[C@@H](C)[C@H](OC(C)=O)[C@@H]1C` [RIFAMPIN], for which it took 0.01 µM (≈ 0.00823 µg/mL) to inhibit growth (MIC).
